Measured values taken from publication PMC3032979 (Structure (London, England : 1993), 2011).
Like-named read-outs stand apart in the source and are kept apart here.

How the values were obtained:
CAR LBD within CAR:RXR = test: differential amide HDX MS, CAR portion of CAR:RXR; set-up: species or system murine; conditions: for HDX kinetics versus unliganded CAR:RXR (in words): 4°C, pH 8, 10–3600 seconds
mCAR = conditions: LXRE response element, HepG2 cells; ref Huang et al., 2004; cited from earlier work
murine CAR = conditions: cited from earlier work
CAR:RXR [1] = target: T1, CAR:RXR (Mus musculus, UniProt O35627); test: ITC, SRC1 box 2 peptide binding to wild-type CAR:RXR LBDs; set-up: species or system murine (mCAR LBD), human (RXR LBD); conditions: for affinity of ligand-bound CAR:RXR for SRC1 coactivator (in words): saturating meclizine versus TCPOBOP
T1 sequence (O35627 117-358, other chains not shown): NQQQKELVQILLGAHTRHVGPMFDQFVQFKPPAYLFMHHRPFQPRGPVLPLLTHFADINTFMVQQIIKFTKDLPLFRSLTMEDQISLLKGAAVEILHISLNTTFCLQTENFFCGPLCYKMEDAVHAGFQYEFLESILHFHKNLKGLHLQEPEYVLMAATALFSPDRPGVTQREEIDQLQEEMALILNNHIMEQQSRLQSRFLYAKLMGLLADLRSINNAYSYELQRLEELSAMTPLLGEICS
RXR LBD within CAR:RXR = test: differential amide HDX MS, RXR portion of CAR:RXR; set-up: species or system human; conditions: 4°C, pH 8, 10–3600 seconds
human CAR isoform = conditions: ref Huang et al., 2004; cited from earlier work
CAR:RXR [2] = target: T1, CAR:RXR; test: effect of CAR ligands on 9-cis-retinoic acid; type: binding, murine (mCAR LBD), human (RXR LBD); conditions: fluorescence quenching at 340 nm upon titrating 9c into CAR:RXR
CAR:(W305F)RXR = test: steady-state tryptophan fluorescence quenching, CAR:; type: binding, murine (mCAR LBD), human (RXR LBD); conditions: 1.0 μM protein (Figure S2); excitation 295 nm; pH 8.0
Outline: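 Human RXR LBD (residues 225–462) carrying W305F, co-expressed with CAR LBD in E. coli BL21(DE3) Gold (0.5 mM IPTG, 20 h, 20°C). Heterodimer purified by Ni-NTA, then size exclusion in 20 mM Tris-HCl pH 8.0, 250 mM NaCl, 2.5 mM EDTA, 5.0 mM DTT. Steady-state emission scanned 305–400 nm and compared with wild-type and W282F heterodimers at 340 nm.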

CAR:(W282F)RXR = test: steady-state tryptophan fluorescence quenching, CAR:; type: binding, murine (mCAR LBD), human (RXR LBD); conditions: 1.0 μM protein (Figure S2); excitation 295 nm; pH 8.0
(L343F)CAR:RXR = target: T2, (L343F)CAR:RXR (Mus musculus, UniProt O35627, L343F); test: ITC, SRC1 peptide binding to; set-up: species or system murine (mCAR LBD), human (RXR LBD); conditions: for ΔG / −TΔS / n (one-site binding model) / ΔH: SRC1 peptide binding, 25°C; for ΔG / −TΔS: pH 7.2; for n (one-site binding model) / ΔH: pH 7.2, average of at least three experiments ± SD
T2 sequence (O35627 117-358 L343F): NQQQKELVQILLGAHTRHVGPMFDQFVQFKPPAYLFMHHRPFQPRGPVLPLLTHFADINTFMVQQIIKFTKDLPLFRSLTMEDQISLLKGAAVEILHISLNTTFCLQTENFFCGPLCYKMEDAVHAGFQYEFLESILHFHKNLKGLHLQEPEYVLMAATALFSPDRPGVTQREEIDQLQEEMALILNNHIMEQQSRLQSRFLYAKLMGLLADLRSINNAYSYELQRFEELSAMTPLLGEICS
T2 sequence (P19793 225-462 partner limits assumed): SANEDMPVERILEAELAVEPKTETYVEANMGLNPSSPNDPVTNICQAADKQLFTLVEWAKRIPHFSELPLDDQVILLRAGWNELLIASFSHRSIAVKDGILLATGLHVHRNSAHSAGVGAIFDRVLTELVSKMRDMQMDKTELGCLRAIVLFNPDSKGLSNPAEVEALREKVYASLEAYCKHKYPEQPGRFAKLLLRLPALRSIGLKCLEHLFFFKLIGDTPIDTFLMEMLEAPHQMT

(L343A)CAR:RXR = (L343A)CAR:RXR (Mus musculus, UniProt O35627, L343A); test: ITC, SRC1 peptide binding to; set-up: species or system murine (mCAR LBD), human (RXR LBD); conditions: for ΔG / −TΔS / n (one-site binding model) / ΔH: SRC1 peptide binding, 25°C; for ΔG / −TΔS: pH 7.2; for n (one-site binding model) / ΔH: pH 7.2, average of at least three experiments ± SD
Sequence of (L343A)CAR:RXR (O35627 117-358 L343A, other chains not shown): as the sequence (O35627 117-358, other chains not shown) above, with L227A counted along it

[3] = residues 327–358 (H10, H11, H12)
[4] = SRC1 peptide binding in the presence of meclizine (ten-fold excess), 25°C, pH 7.2
[5] = SRC1 peptide binding in the presence of meclizine (ten-fold excess), 25°C, pH 7.2, average of at least three experiments ± SD

Cc1cccc(CN2CCN(C(c3ccccc3)c3ccc(Cl)cc3)CC2)c1 (stereo not drawn) [meclizine, 1-[(4-chlorophenyl)(phenyl)methyl]-4-(3-methylbenzyl)piperazine]
HDX kinetics versus unliganded CAR:RXR (in words) (CAR LBD within CAR:RXR; residues 228–245 (segment of β-sheet and H6)): significantly protected to exchange | HDX kinetics versus unliganded CAR:RXR (in words) (CAR LBD within CAR:RXR; [3]): significantly protected to exchange | agonist response (in words) (mCAR): mCAR agonist | transactivation by murine CAR (in words) (murine CAR; ref Huang et al., 2004): further enhanced | affinity of ligand-bound CAR:RXR for SRC1 coactivator (in words) (CAR:RXR [1]): affinity for coactivator is less than CAR(TCPOBOP) | HDX kinetics of RXR versus unliganded CAR:RXR (in words) (RXR LBD within CAR:RXR; 84 regions of RXR): no significant differences in exchange kinetics in RXR | function on human CAR (in words) (human CAR isoform): inverse agonist

C[C@]12CC[C@@H](O)C[C@@H]1CC[C@@H]1[C@@H]2CC[C@]2(C)C=CC[C@@H]12 [androstenol, 5α-androst-16-en-3α-ol]
ligand function on murine CAR (in words) (murine CAR; androstane metabolites, ref Forman et al., 1998): physiological inverse agonist ligands of murine CAR

Clc1cnc(Oc2ccc(Oc3ncc(Cl)cc3Cl)cc2)c(Cl)c1 [TCPOBOP, 1,4-bis[2-(3,5-dichloropyridyloxy)]benzene]
overall impact on conformational dynamics of CAR (in words) (CAR LBD within CAR:RXR; differential HDX, TCPOBOP compared with meclizine): broader and of greater magnitude than that of meclizine | HDX kinetics versus unliganded CAR:RXR (in words) (CAR LBD within CAR:RXR; residues 143–178 (helices H2′, H2″, parts of H3)): significant protection from exchange | HDX kinetics versus unliganded CAR:RXR (in words) (CAR LBD within CAR:RXR; [3]): most significant reductions in HDX behavior | HDX exchange kinetics, residues 339–345 in CAR (in words) (CAR LBD within CAR:RXR; residues 339–345, CAR(TCPOBOP):RXR compared with CAR(meclizine):RXR): greater magnitude reduction in exchange kinetics | effect on 9c binding to CAR:RXR (in words) (CAR:RXR [2]): do not appear to significantly affect 9-cis-retinoic acid (9c) binding to CAR:RXR | agonist response (in words) (mCAR): stronger agonist response from CAR than meclizine | tryptophan fluorescence response of CAR:(W305F)RXR (in words) (CAR:(W305F)RXR): no significant response | transactivation by murine CAR (in words) (murine CAR; ref Tzameli et al., 2000): further enhanced | affinity of ligand-bound CAR:RXR for SRC1 coactivator (in words) (CAR:RXR [1]): higher affinity for coactivator than meclizine | HDX kinetics of RXR versus unliganded CAR:RXR (in words) (RXR LBD within CAR:RXR; RXR residues 416–432 (helix H10)): significant reduction in HDX kinetics | tryptophan quenching of CAR:(W282F)RXR (in words) (CAR:(W282F)RXR): strong dose-dependent increase in tryptophan quenching

CC[C@H](C)[C@H](NC(=O)[C@H](CCCCN)NC(=O)[C@H](Cc1c[nH]cn1)NC(=O)[C@@H](N)CCCNC(=N)N)C(=O)N[C@@H](CC(C)C)C(=O)N[C@@H](Cc1c[nH]cn1)C(=O)N[C@@H](CCCNC(=N)N)C(=O)N[C@@H](CC(C)C)C(=O)N[C@@H](CC(C)C)C(=O)N[C@@H](CCC(N)=O)C(=O)N[C@@H](CCC(=O)O)C(=O)NCC(=O)N[C@@H](CO)C(=O)O [SRC1 peptide]
affinity for coactivator and entropy (in words) ((L343F)CAR:RXR; (L343F)CAR:RXR, no ligand, versus wild-type complex): significantly greater affinity for coactivator and lower unfavorable entropy compared to the wild-type complex | ΔG ((L343F)CAR:RXR; L343F (androstenol)): -7.3 kcal/mol | −TΔS ((L343F)CAR:RXR; L343F (androstenol)): 2.7 kcal/mol | n (one-site binding model) ((L343F)CAR:RXR; L343F (androstenol)): 1.0 ± 0.04 | ΔH ((L343F)CAR:RXR; L343F (androstenol)): -10.0 ± 0.2 kcal/mol | ΔG ((L343F)CAR:RXR; L343F (no ligand)): -8.2 kcal/mol | −TΔS ((L343F)CAR:RXR; L343F (no ligand)): 0.30 kcal/mol | n (one-site binding model) ((L343F)CAR:RXR; L343F (no ligand)): 0.97 ± 0.05 | ΔH ((L343F)CAR:RXR; L343F (no ligand)): -8.5 ± 0.2 kcal/mol | unfavorable entropy (TΔS) of SRC1 peptide binding (in words) ((L343A)CAR:RXR; (L343A)CAR:RXR, no ligand): appreciably higher unfavorable entropy (TΔS) | affinity for SRC1 peptide (in words) ((L343A)CAR:RXR; (L343A)CAR:RXR, no ligand, versus wild-type CAR): lower than wild-type CAR | ΔG ((L343A)CAR:RXR; L343A (TCPOBOP)): -7.8 kcal/mol | −TΔS ((L343A)CAR:RXR; L343A (TCPOBOP)): 3.7 kcal/mol | n (one-site binding model) ((L343A)CAR:RXR; L343A (TCPOBOP)): 0.92 ± 0.14 | ΔH ((L343A)CAR:RXR; L343A (TCPOBOP)): -11.5 ± 0.8 kcal/mol | ΔG ((L343A)CAR:RXR; L343A (no ligand)): -6.6 kcal/mol | −TΔS ((L343A)CAR:RXR; L343A (no ligand)): 4.0 kcal/mol | n (one-site binding model) ((L343A)CAR:RXR; L343A (no ligand)): 1.0 ± 0.13 | ΔH ((L343A)CAR:RXR; L343A (no ligand)): -10.6 ± 0.5 kcal/mol | ΔG (CAR:RXR [1]; [4]): -8.2 kcal/mol | −TΔS (CAR:RXR [1]; [4]): 1.7 kcal/mol | n (one-site binding model) (CAR:RXR [1]; [5]): 0.95 ± 0.08 | ΔH (CAR:RXR [1]; [5]): -9.9 ± 0.3 kcal/mol
